# The source made the active and inactive calls. The calls are words filed in the database; no cut-off is given here.
# Columns and labels:
# [1] = molecular target: T1, Sphingosine 1-phosphate receptor 1 (Homo sapiens, UniProt P21453); experiment: Agonist activity at human recombinant S1P1 receptor expressed in CHO cells by GTPgammaS binding assay; type: functional, cell-based
# [2] = molecular target: T2, Sphingosine 1-phosphate receptor 3 (Homo sapiens, UniProt Q99500); experiment: Agonist activity at human recombinant S1P3 receptor expressed in CHO cells by GTPgammaS binding assay; type: functional, cell-based
# T2 sequence (Q99500 whole entry): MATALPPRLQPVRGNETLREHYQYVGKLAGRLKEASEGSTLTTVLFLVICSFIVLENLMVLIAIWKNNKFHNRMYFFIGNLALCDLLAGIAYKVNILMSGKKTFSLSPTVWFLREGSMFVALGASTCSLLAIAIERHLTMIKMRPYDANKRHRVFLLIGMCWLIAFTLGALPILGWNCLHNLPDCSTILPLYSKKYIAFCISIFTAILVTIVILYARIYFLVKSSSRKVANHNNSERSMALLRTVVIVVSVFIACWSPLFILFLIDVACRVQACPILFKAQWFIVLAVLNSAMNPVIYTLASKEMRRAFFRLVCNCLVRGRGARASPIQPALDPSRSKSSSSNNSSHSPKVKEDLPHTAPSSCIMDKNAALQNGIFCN
# In short: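 Membranes from CHO cells expressing recombinant human receptor. Buffer 20 mM Hepes pH 7.4, 100 mM NaCl, 5 mM MgCl2, 0.1% fatty-acid-free BSA, 2.5% DMSO, GDP (1 uM for S1P1, 3 uM for S1P3), 50 pM 35S-GTPγS. Compound preincubated with membranes 30 min at room temperature, then 1 h with 35S-GTPγS. Reaction filtered and bound label counted. Specific binding is the 10 uM S1P signal minus the no-agonist signal. EC50 is the concentration giving 50% of specific binding; three independent assays.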
# [3] = test system: Rattus norvegicus; experiment: Immunomodulatory activity in normotensive Wistar rat assessed as change in circulating lymphocytes count at 10 mg/kg, po after 3 hrs relative to control; type: functional
# In short: (§1)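 Normotensive male Wistar rats were housed on a 12 h light/dark cycle with free chow and water. Compound was dissolved in DMSO and added to 7.5% aqueous gelatin (final 5% DMSO), then given by gavage at 10 mg/kg (n = 6). Vehicle was 95% gelatin (7.5%)/5% DMSO (n = 30). Blood was taken before dosing and at 3, 6 and 24 h and counted by hematology analyzer. Counts are % change from t = 0 h ± SEM.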
# [4] = test system: Rattus norvegicus; experiment: Immunomodulatory activity in normotensive Wistar rat assessed as change in circulating lymphocytes count at 10 mg/kg, po after 6 hrs relative to control; type: functional; in short: as §1
# [5] = test system: Rattus norvegicus; experiment: Immunomodulatory activity in normotensive Wistar rat assessed as change in circulating lymphocytes count at 10 mg/kg, po after 24 hrs relative to control; type: functional; in short: as §1
# [6] = Intrinsic clearance in Wistar rat liver microsomes at 1 uM by LC-MS/MS analysis measured per mg of protein; type: ADME, Microsome
# [7] = Intrinsic clearance in Beagle dog liver microsomes at 1 uM by LC-MS/MS analysis measured per mg of protein; type: ADME, Canis lupus familiaris, Microsome
# [8] = Intrinsic clearance in human liver microsomes at 1 uM by LC-MS/MS analysis measured per mg of protein; type: ADME, Microsome
# [9] = Intrinsic clearance in rat hepatocytes at 1 uM by LC-MS/MS analysis measured per million cells; type: ADME, cell-based, Liver, Hepatocyte
# [10] = Intrinsic clearance in Beagle dog hepatocytes at 1 uM by LC-MS/MS analysis measured per million cells; type: ADME, cell-based, Canis lupus familiaris, Liver, Hepatocyte
# [11] = Bioavailability in Wistar rat at 3 mg/kg, po and 0.3 mg/kg, iv; type: ADME, organism-based; conditions: in vivo
# In short: (§2)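 Male Wistar rats (n = 3) were dosed at 3 mg/kg orally and 0.3 mg/kg intravenously. Plasma pharmacokinetic parameters were derived from these runs.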
# [12] = Cmax in Wistar rat at 3 mg/kg, po and 0.3 mg/kg, iv; type: ADME, organism-based; conditions: in vivo; in short: as §2
# [13] = Half life in Wistar rat at 3 mg/kg, po and 0.3 mg/kg, iv; type: ADME, organism-based; conditions: in vivo; in short: as §2
# [14] = Clearance in Wistar rat at 3 mg/kg, po and 0.3 mg/kg, iv; type: ADME, organism-based; conditions: in vivo; in short: as §2
# [15] = Volume of distribution at steady state in Wistar rat at 3 mg/kg, po and 0.3 mg/kg, iv; type: ADME, organism-based; conditions: in vivo, read-out: Vdss; in short: as §2
# [16] = Bioavailability in Beagle dog at 3 mg/kg, po and 0.3 mg/kg, iv; type: ADME, organism-based, Canis lupus familiaris; conditions: in vivo
# In short: (§3)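 Fed male beagle dogs (n = 3) were dosed at 3 mg/kg orally and 0.3 mg/kg intravenously. Plasma exposure was measured to derive bioavailability, Cmax, half-life, clearance and Vss.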
# [17] = Cmax in Beagle dog at 3 mg/kg, po and 0.3 mg/kg, iv; type: ADME, organism-based, Canis lupus familiaris; conditions: in vivo; in short: as §3
# [18] = Half life in Beagle dog at 3 mg/kg, po and 0.3 mg/kg, iv; type: ADME, organism-based, Canis lupus familiaris; conditions: in vivo; in short: as §3
# [19] = Clearance in Beagle dog at 3 mg/kg, po and 0.3 mg/kg, iv; type: ADME, organism-based, Canis lupus familiaris; conditions: in vivo; in short: as §3
# [20] = Volume of distribution at steady state in Beagle dog at 3 mg/kg, po and 0.3 mg/kg, iv; type: ADME, organism-based, Canis lupus familiaris; conditions: in vivo, read-out: Vdss; in short: as §3
# [21] = molecular target: T1, Sphingosine 1-phosphate receptor 1; experiment: Agonist activity at human recombinant S1P1 receptor expressed in HEK cells by GTPgammaS binding assay; type: functional, cell-based, HEK293
# In short: (§4)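 Membranes from cells expressing recombinant receptor. Buffer: 20 mM Hepes pH 7.4, 100 mM NaCl, 5 mM MgCl2, 0.1% fatty-acid-free BSA, 2.5% DMSO. GDP 1 µM for S1P1, 3 µM for S1P3. Compound preincubated with membranes 30 min at RT, then 50 pM 35S-GTPγS added for 1 h at RT. Bound label collected by filtration and counted. […] Values are geometric means of independent experiments.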
# [22] = molecular target: T3, Sphingosine 1-phosphate receptor 2 (Homo sapiens, UniProt O95136); experiment: Agonist activity at human recombinant S1P2 receptor expressed in HEK cells by GTPgammaS binding assay; type: functional, HEK293
# T3 sequence (O95136 whole entry): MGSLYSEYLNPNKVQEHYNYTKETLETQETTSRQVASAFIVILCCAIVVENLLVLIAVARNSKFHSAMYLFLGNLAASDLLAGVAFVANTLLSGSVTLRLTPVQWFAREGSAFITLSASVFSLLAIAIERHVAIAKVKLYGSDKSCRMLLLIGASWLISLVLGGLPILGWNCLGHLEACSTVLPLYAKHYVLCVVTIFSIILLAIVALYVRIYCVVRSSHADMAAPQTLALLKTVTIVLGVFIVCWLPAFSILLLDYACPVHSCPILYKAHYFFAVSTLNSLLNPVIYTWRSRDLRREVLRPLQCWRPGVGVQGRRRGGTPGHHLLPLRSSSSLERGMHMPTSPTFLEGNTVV
# [23] = molecular target: T2, Sphingosine 1-phosphate receptor 3; experiment: Agonist activity at human recombinant S1P3 receptor expressed in HEK cells by GTPgammaS binding assay; type: functional, HEK293; in short: as §4
# [24] = molecular target: T4, Sphingosine 1-phosphate receptor 4 (Homo sapiens, UniProt O95977); experiment: Agonist activity at human recombinant S1P4 receptor expressed in CHO cells by GTPgammaS binding assay; type: functional, cell-based
# T4 sequence (O95977 whole entry): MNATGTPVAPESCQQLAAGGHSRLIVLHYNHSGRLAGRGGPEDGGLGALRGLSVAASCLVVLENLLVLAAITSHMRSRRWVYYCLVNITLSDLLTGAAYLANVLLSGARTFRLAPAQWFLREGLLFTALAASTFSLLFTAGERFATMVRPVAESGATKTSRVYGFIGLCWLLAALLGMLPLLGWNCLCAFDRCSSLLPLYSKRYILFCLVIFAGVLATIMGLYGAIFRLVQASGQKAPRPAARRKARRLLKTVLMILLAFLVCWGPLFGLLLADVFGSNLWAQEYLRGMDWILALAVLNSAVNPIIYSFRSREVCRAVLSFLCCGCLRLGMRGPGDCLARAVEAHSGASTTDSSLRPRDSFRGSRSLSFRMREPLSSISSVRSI
# [25] = molecular target: T5, Sphingosine 1-phosphate receptor 5 (Homo sapiens, UniProt Q9H228); experiment: Agonist activity at human recombinant S1P5 receptor expressed in CHO cells by GTPgammaS binding assay; type: functional, cell-based
# T5 sequence (Q9H228 whole entry): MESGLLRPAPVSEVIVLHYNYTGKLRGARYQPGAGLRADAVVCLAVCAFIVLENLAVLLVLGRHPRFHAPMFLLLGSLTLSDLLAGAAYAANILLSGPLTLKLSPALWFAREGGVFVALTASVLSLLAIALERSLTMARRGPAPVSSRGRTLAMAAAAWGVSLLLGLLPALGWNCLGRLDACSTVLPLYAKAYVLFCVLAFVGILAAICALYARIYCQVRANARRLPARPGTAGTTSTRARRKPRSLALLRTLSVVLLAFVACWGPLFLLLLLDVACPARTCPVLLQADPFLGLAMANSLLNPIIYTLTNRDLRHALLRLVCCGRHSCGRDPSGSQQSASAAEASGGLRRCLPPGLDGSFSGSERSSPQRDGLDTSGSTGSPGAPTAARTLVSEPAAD
# [26] = molecular target: T1, Sphingosine 1-phosphate receptor 1; experiment: Displacement of [33P]S1P from human recombinant S1P1 receptor expressed in HEK cells by scintillation counting; type: cell-based, HEK293; conditions: read-out: IC50
# In short: (§5)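 33P-S1P binding to membranes of recombinant receptor-expressing cells. IC50 reported as the geometric mean of independent experiments, with the geometric standard deviation.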
# [27] = molecular target: T3, Sphingosine 1-phosphate receptor 2; experiment: Displacement of [33P]S1P from human recombinant S1P2 receptor expressed in HEK cells by scintillation counting; type: cell-based, HEK293
# [28] = molecular target: T2, Sphingosine 1-phosphate receptor 3; experiment: Displacement of [33P]S1P from human recombinant S1P3 receptor expressed in HEK cells by scintillation counting; type: cell-based, HEK293; conditions: read-out: IC50; in short: as §5
# [29] = molecular target: T4, Sphingosine 1-phosphate receptor 4; experiment: Displacement of [33P]S1P from human recombinant S1P4 receptor expressed in CHO cells by scintillation counting; type: cell-based
# [30] = molecular target: T5, Sphingosine 1-phosphate receptor 5; experiment: Displacement of [33P]S1P from human recombinant S1P5 receptor expressed in CHO cells by scintillation counting; type: cell-based
# [31] = molecular target: T6, Sphingosine 1-phosphate receptor 4 (Homo sapiens) (UniProt O95977); experiment: Agonist activity at human recombinant S1P4 receptor expressed in CHO cells at 10 uM by GTPgammaS binding assay relative to S1P; type: functional, cell-based
# T6 sequence (whole entry): T4 sequence (O95977 whole entry)
# In short: (§6)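 In the same CHO-membrane 35S-GTPγS binding assay with human receptor, maximal activity at 10 uM compound was expressed as a percentage of the effect induced by S1P.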
# [32] = molecular target: T5, Sphingosine 1-phosphate receptor 5; experiment: Agonist activity at human recombinant S1P5 receptor expressed in CHO cells at 10 uM by GTPgammaS binding assay relative to S1P; type: functional, cell-based; in short: as §6
# [33] = test system: Canis familiaris; experiment: Immunomodulatory activity in Beagle dog assessed as decrease in circulating lymphocytes count at 5 mg/kg, po after 24 hrs; type: functional, organism-based; set-up: dose 5 mg/kg; conditions: Canis lupus familiaris
# [34] = Half life in human administered as single ascending dose; type: ADME, organism-based; conditions: in vivo
# T1 sequence (P21453 whole entry): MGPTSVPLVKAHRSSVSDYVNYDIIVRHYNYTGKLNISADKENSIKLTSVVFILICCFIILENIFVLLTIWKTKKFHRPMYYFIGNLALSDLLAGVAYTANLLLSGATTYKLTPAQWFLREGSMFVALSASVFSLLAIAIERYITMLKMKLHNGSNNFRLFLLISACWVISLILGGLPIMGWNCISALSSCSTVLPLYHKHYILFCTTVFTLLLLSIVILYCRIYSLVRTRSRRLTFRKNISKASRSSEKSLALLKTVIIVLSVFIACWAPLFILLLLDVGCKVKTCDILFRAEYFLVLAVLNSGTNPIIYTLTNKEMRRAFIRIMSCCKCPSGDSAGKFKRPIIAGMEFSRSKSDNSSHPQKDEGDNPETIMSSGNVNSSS
structure (smiles),measurement,setting,value
CCC/N=C1\S/C(=C\c2ccc(OC[C@@H](O)CO)c(Cl)c2)C(=O)N1c1ccccc1C,EC50,[1],0.0091 µM
same,EC50,[2],0.123 µM
same,Activity,[3],-65%
same,Activity,[4],-63%
same,Activity,[5],-18%
same,microsomal CLint at 1 µM,[6],56 µL/min/mg
same,microsomal CLint at 1 µM,[7],7 µL/min/mg
same,microsomal CLint at 1 µM,[8],4 µL/min/mg
same,hepatocyte CLint at 1 µM,[9],3.7 µL/min/1e6 cells
same,hepatocyte CLint at 1 µM,[10],1 µL/min/1e6 cells
same,bioavailability,[11],35%
same,Cmax,[12],0.409 µg/mL
same,half-life,[13],1.3 h
same,clearance,[14],1.5 L/h/kg
same,Vd,[15],3.3 L/kg
same,bioavailability,[16],69%
same,Cmax,[17],1.36 µg/mL
same,half-life,[18],10 h
same,clearance,[19],0.078 L/h/kg
same,Vd,[20],0.9 L/kg
same,EC50,[21],0.0057 µM
same,EC50,[22],> 10 µM
same,EC50,[23],0.105 µM
same,EC50,[24],1.11 µM
same,EC50,[25],0.0591 µM
same,IC50,[26],0.006 µM
same,IC50,[27],> 10 µM
same,IC50,[28],2.07 µM
same,IC50,[29],1.96 µM
same,IC50,[30],0.142 µM
same,Activity,[31],18%
same,Activity,[32],42%
same,Activity,[33],Active
same,half-life,[34],22 h

# From ChEMBL document CHEMBL1157829, “2-imino-thiazolidin-4-one derivatives as potent, orally active S1P1 receptor agonists” (J Med Chem, 2010)
